# Compound activity deposited in PubChem BioAssay by several laboratories.
# MC4R barr agon: human MC4R agonism via beta-arrestin. activation, % at 8.9 µM. U2OS MC4R beta-arrestin complementation, luminescence; percent of melanotan II response, DMSO zero. 0.98% of 360,000 active;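 active = activation above a per-plate cutoff, the mean activation of sample wells on that plate plus 3 SD, cut at about 8% in these data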
# Target sequence (P32245 whole entry, looked up): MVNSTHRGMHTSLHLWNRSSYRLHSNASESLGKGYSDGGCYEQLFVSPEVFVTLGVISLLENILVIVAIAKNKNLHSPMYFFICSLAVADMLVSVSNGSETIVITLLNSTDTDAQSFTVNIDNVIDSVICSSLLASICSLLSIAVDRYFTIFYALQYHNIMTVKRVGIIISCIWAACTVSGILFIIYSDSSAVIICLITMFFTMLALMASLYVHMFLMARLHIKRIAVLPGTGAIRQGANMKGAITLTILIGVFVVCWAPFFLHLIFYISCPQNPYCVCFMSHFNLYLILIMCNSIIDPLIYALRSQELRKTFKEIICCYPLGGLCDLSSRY
# Granule exo inh: lytic granule exocytosis inhibition | TALL-104 LAMP-1 surface exposure, flow cytometry; cells stimulated with thapsigargin and PMA | inhibition, % at 10 µM | 0.66% of 360,000 active | AID 651702;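 active = inhibition above about 55%, limit read from the data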
# EP2 modulator: modulators of human EP2 prostaglandin E2 receptor | EP2-expressing cells, cAMP HTRF FRET, PGE2 co-stimulation | induction, % at 25 µM | 0.83% of 260,000 active | AID 940;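 active = compounds whose cAMP rise, as percent of the full-agonist control response, exceeds 60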;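 note: rat C6 glioma line stably carrying human EP2 under a CMV promoter; the protocol text gives 20 µM as final concentration; 100% = response of wells given 1 µM PGE2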
# T cell modulator: T cell immune modulators affecting CD8 T cell-vesicle binding; AID 2052; response (vesicle binding), % at 7 µM; 2C CD8+ T cell-vesicle binding, flow cytometry; stronger effect = lower value; 0.068% of 330,000 active;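 active = response, share of CD8 T cells binding vesicles, and their 90th percentile fluorescence all below set limits, cut at about 80% in these data, passing the limit was not always enough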;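 note: values below 100% mean blocked vesicle binding to the CD8+ T cells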
#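 Assay system: 2C TCR transgenic mouse naive CD8+ T cells, MACS-purified | Read-out: CD8+ gate FL2 mean fluorescence as % of same-row positive control | Signal: High-throughput flow cytometry with anti-B7-1 and anti-CD8 staining | Timing: Binding step 1.5 h, 37 °C, antibody labelling 20 min, ice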
# MC4R antagonist: human MC4R antagonism in cAMP assay. P32245. MC4R-expressing cells, MTII-stimulated cAMP, LANCE TR-FRET. inhibition, % at 6.5 µM. 0.48% of 360,000 active;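 active = inhibition above its plate's cutoff, the mean of tested wells on that plate plus 3 SD, cut at about 29% in these data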;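 note: 0% = Melanotan II alone and 100% = Melanotan II plus saturating MCL0020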
#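 Assay system: U2OS cells stably expressing human melanocortin 4 receptor (MC4R) / Dosing: 6.5 µM / Timing: compound 30 min, challenge 1 h, detection 1 h / Measured by: Eu-cAMP/anti-cAMP TR-FRET, emission 671 nm / Replicates: singlicate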
# EP2 antag: EP2 receptor (human) inhibition; 0.52% of 260,000 active; inhibition, % at 25 µM; C6 glioma cells expressing human EP2, cAMP TR-FRET; cells stimulated with saturating PGE2;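 active = percent inhibition above 40 after rounding to a whole number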;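 note: rat C6 glioma host cells with rolipram phosphodiesterase inhibitor present; the protocol text gives 20 µM as final concentration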
# cAMP nonselect: nonselective cAMP signaling inhibitor, MC4R antagonist counter-screen; shares compounds with MC4R antagonist; parental U2OS, forskolin cAMP, LANCE TR-FRET; inhibition, % at 6.5 µM; 26% of 1,600 active;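 active = mean inhibition over triplicates above the low-control well mean plus 3 SD, set per campaign, cut at about 13% in these data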;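 note: signal is single emission at 671 nm which falls as cellular cAMP rises; 0% = forskolin-stimulated wells and 100% = buffer without forskolin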
# MC4R antag conf: human MC4R cAMP antagonism confirmation; shares compounds with MC4R antagonist; MC4R-expressing cells, MTII-stimulated cAMP, TR-FRET; inhibition, % at 6.5 µM; 27% of 1,600 active; AID 602195; in the data active = inhibition above about 29%;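 note: 0% = agonist stimulated wells alone and 100% = agonist stimulated wells plus saturating reference antagonist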
# Active calls of the source: *; i = inactive; · = no result shown. Sampled rows, rich in hits. Any-hit rate of the full collection: about 2.6%.
SMILES,MC4R barr agon,Granule exo inh,EP2 modulator,T cell modulator,MC4R antagonist,EP2 antag,cAMP nonselect,MC4R antag conf
O=C(NCc1ccccc1)c1c(Cl)nc(Cl)c(Cl)c1Cl,0,-4,·,i,64*,·,45*,64*
CSc1nccc(Oc2ccccc2Cl)n1,-2,-6,·,143,1,·,·,·
CC(C)(C)c1ccc(C(=O)O)c(C(=O)c2ccccc2)c1,5,0,16,260,31*,4,3,-8
CCOC(=O)c1cc(-c2ccccc2)sc1NC(=O)COC(=O)c1ccc(Cl)c(S(N)(=O)=O)c1,2,-1,-20,247,29*,6,3,7
COc1ccc(N2CC(=O)N(c3ccc(OC)c(OC)c3)CC2=O)cc1OC,-2,-3,6,294,9,10,·,·
O=C(NCc1ccco1)C1CCCN1C(=O)Nc1ccccc1[N+](=O)[O-] (stereo not drawn),-2,1,·,316,0,·,·,·
CC(=O)N1c2ccccc2C2(C)C(C1(C)C)C2(Cl)Cl (stereo not drawn),-3,1,36,315,0,8,·,·
CCOc1ccc2nc(NC(=O)C3CCCN(S(=O)(=O)c4cccc5nonc45)C3)sc2c1 (stereo not drawn),1,4,7,452,33*,14,4,22
c1ccc2c(c1)C(=Nn1cnnc1)c1ccccc1-2,-2,2,-10,670,-6,28,·,·
COc1ccccc1C(=O)COC(=O)c1ccc(Cl)nc1,0,-2,·,406,3,·,·,·
CN1CCN(c2nc(-c3ccccc3)nc(-c3ccccc3)c2C#N)CC1,0,1,36,157,6,1,·,·
CCOC(=O)C1=C(O)/C(=C/c2ccc(OCC(=O)O)c(OCC)c2)SC1=Nc1ccc(OC)cc1,-2,-8,-7,341,-5,4,·,·
COc1ccc(-n2c(O)c(/C=C3\C=Nc4ccccc43)c(=O)[nH]c2=O)cc1,-3,29,·,·,-1,·,·,·
COC(=O)C(Cc1ccccc1)NC(=O)CCNC(=O)c1ccc(Br)cc1 (stereo not drawn),1,-4,·,184,29*,·,-9,-20
Cc1cccc(NC(=O)NCC2CC2)c1,-1,-2,·,151,30*,·,-4,-20
Cc1ccc(-c2nnc(-c3cccc4ccccc34)o2)cc1,0,35,·,·,4,·,·,·
COc1ccccc1NC(=O)CSc1nnnn1C1CCCCC1,3,0,·,194,30*,·,1,3
Cc1cc(C)cc(-n2c(SCC(=O)Nc3cccc(S(=O)(=O)NC4=NCCCCC4)c3)nc3ccccc3c2=O)c1,2,5,5,212,29*,5,2,4
O=C(COC(=O)c1ccccc1)c1ccc(Br)cc1,4,-9,28,70,4,16,·,·
COc1ccc(C2(O)CCN(CC(O)c3ccc(C(C)(C)C)cc3)CC2)cc1 (stereo not drawn),·,·,-70,·,·,9,·,·
CN(C)c1nc(SCc2ccccc2)nc(N2CCOCC2)n1,1,1,26,418,4,9,·,·
Cc1nc(NC(=O)COC(=O)c2cc3c(s2)CCC(C)C3)c(Cl)cc1Cl (stereo not drawn),-1,0,39,289,-1,6,·,·
Cc1ccc(Cn2ccc(NC(=O)c3noc4c3CCc3ccccc3-4)n2)cc1,0,2,-27,300,7,8,·,·
COC(=O)COc1ccc(S(=O)(=O)N2CCc3ccccc3C2)cc1,0,0,-30,356,29*,16,14*,25
CC(OC(=O)/C(C#N)=C/c1ccc(N(C)C)cc1)C(=O)NCc1ccco1 (stereo not drawn),-2,-6,·,137,73*,·,41*,78*
SMILES,MC4R barr agon,Granule exo inh,EP2 modulator,T cell modulator,MC4R antagonist,EP2 antag,cAMP nonselect,MC4R antag conf
O=C(Oc1cccc(C(=S)N2CCOCC2)c1)c1ccc([N+](=O)[O-])cc1[N+](=O)[O-],-1,-8,·,694,37*,·,6,29*
CCOc1ccc(S(=O)(=O)N2CCCCC2)cc1NC(=O)CSCc1c(C)noc1C,-2,-4,·,167,0,·,·,·
CCOCCCNC(=O)c1nc2c(nnn2Cc2ccccc2Cl)c(=O)[nH]1,·,·,12,·,·,6,·,·
O=S(=O)(O)c1nc2ccccc2[nH]1,0,2,-13,351,35*,7,-1,-8
O=C(Nc1nnc(C2CCCC2)s1)C1CCN(S(=O)(=O)c2ccc(Cl)cc2)CC1,1,-1,-7,482,30*,9,0,-3
Cc1cc(/C=C2\SC(=S)N(Cc3ccco3)C2=O)c(C)n1-c1ccccc1,-2,4,-23,272,-1,6,·,·
CC(C)(C)NC(=O)NC(=O)COC(=O)CNC(=O)c1cc(Cl)cc([N+](=O)[O-])c1,-6,-2,0,281,30*,6,11,12
Cn1c(C(=O)N(Cc2ccccc2)Cc2ccccn2)cc2sccc21,-1,-1,43,195,16,5,·,·
Cc1cc(C)cc(C(=O)NCC(=O)OCC(=O)NCc2ccco2)c1,5,-3,2,317,39*,7,5,11
O=C(O)c1cccc(S(=O)(=O)Nc2ccccc2-c2ccccc2)c1,0,7,33,255,29*,4,3,-8
CCN(CC)CCN(C(=O)c1cc2ccccc2cc1OC)c1nc2ccc(F)cc2s1,0,50,·,359,0,·,·,·
O=C(COC(=O)c1ccc(NS(=O)(=O)c2cccs2)cc1O)Nc1nc2ccccc2s1,1,2,-24,381,31*,6,5,5
CC1(C)Cc2c(sc3[nH]c(=S)n(Cc4ccco4)c(=O)c23)CO1,0,4,37,114,34*,40*,7,17
CC1=C(C(=O)N(C(C)C)C(C)C)CC(CC(=O)NC2CC2)C(=O)N1Cc1ccccc1 (stereo not drawn),·,0,·,·,·,·,·,·
COc1ccc(N(CC(=O)O)S(=O)(=O)c2c(C)n[nH]c2C)cc1,1,0,5,24,1,8,·,·
COCCNC(=S)N(Cc1ccc(F)cc1)Cc1cc2ccc(C)cc2[nH]c1=O,·,·,-24,·,·,8,·,·
COc1cccc(OC)c1C(=O)NC(=O)Nc1c(C)cccc1C,-2,-2,·,248,29*,·,0,0
O=C(Cn1ncc(Cl)c(Cl)c1=O)N1CCN(Cc2ccccc2)CC1,0,-1,-10,·,29*,11,26*,40*
O=C(NNc1ccc(Cl)cc1)c1c(F)cccc1Cl,-3,-2,-53,506,-5,10,·,·
CCOc1ccc(NC(=O)N(C2CCCC2)C2CCN(C(C)=O)CC2)cc1,-1,-2,-11,269,2,5,·,·
